The results in this text go back to the RNAGym collection of RNA variant scans (doi:10.1126/science.aae0568).

First the molecules themselves.
B1: tRNA (parent)
chain: GUUCCGUUGGCGUAAUGGUAACGCGUCUCCCUCCUAAGGAGAAGACUGCGGGUUCGAGUCCCGUACGGAACG

Fewer inactive variants are shown than the library holds.

In this data set the parent is B1. Briefly: yeast fitness relative to wild type (ratio to wild type); higher = fitter; tRNA-Arg(CCU), competitive growth, 37 C, YPD. An outline of the steps: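 Genotype frequency changes were the basis for Darwinian fitness relative to wild type. The frequencies came from 100-nucleotide paired-end sequencing of gene amplicons from the start population and each end population of pooled yeast strains with tRNA-Arg(CCU) gene variants at the native locus. Competition ran in YPD at 37°C for 24 hours in six replicates, genotypes needed ≥ 100 starting reads, and estimates < 0.5 were set to 0.5.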
As for A21C U47C A65C, the yeast fitness was not above 0.5. In the case of A21G C61U A70U it was 0.776; in that of A21G C61U A70G, 0.761. In the case of A21G G25A A42C, the yeast fitness was 0.707. With A21C C34U C49U, the yeast fitness is not above 0.5. A21C C29A G52C G68A: the yeast fitness turned out to be 0.664. Under A21C C46G A65U stands 0.658. Under A21C A45C C49U stands 0.582; under A21C C31A C46A U54C, not above 0.5; under A21C A45U G52C, 0.581. On to A21C C33U C61A G68C, for which the yeast fitness is not above 0.5. In the case of A21G A45C A69U it was 0.762. Under A21G C49U U53C C61G stands not above 0.5; under A21C U59A A65U, not above 0.5; under A21C G25C U26G, 0.59. Under A21C U47A G52C stands 0.662; under A21G C49A C62U, 0.544. Consider A21G U59A U64A, for which the yeast fitness was not above 0.5. As to A20U U54C G63U, the yeast fitness is not above 0.5. Under A21C U26A A40U stands 0.534; under A21C A42U G52A C60A A69G, not above 0.5. Consider A21G A36G C60U, for which the yeast fitness was found to be 0.531. Under A21C C22U C31U C33U G48C stands not above 0.5; under A21G C24U G51C, not above 0.5; under A21C C30U U32G U53C G67A, not above 0.5. As for A21G C22A C29A C61U, the yeast fitness was not above 0.5. In the case of A21G C34A it was 0.646.

As to A21G G58C U59C G63A, the yeast fitness was 0.701. Under A21G C29U G41C stands 0.562; under A21G C29G G58C A70C, not above 0.5. Under A21G A37C A43U stands 0.618; under A21C C30U A45G, not above 0.5; under A21C C27U C33A A37C, 0.554.

For A21C C31A C33G A45G G48A A65U, the yeast fitness is not above 0.5.

In the case of A21G G50A, the yeast fitness worked out at 1.14.

As to A21G G50C, the yeast fitness worked out at 0.76. In the case of A21G C31U, the yeast fitness stood at 0.872. In the case of A21C C27A U28A A45G A69C it was not above 0.5; in that of A21G G44C G63C, not above 0.5. For A21G U35C A65U, the yeast fitness was not above 0.5. Under A21C C29U A57U C60U C62U C66U stands 0.564.

As for A21G U47A G68A, the yeast fitness stood at 0.685. In the case of A21G U53A A57U A65U it was 0.52. In the case of A21C A45C C62G A65C it was 0.574. In the case of A21G A40C G50C it was not above 0.5; in that of A21C C24U A37C G39A C49G A69C, not above 0.5; in that of A21C C24A C49U, not above 0.5.

In the case of A21C G48C, the yeast fitness was 0.788.

With A21G G56C C62A, the yeast fitness was not above 0.5. In the case of A21C A37C C55A G58A it was 0.515; in that of A21C C27U C61G, 0.534.

On to A21U A40C A42U A43G C49U G50C C66U, for which the yeast fitness was not above 0.5. Regarding A20U U47G, the yeast fitness came to 0.611. In the case of A21G C22A C62U C66A it was not above 0.5.

Turning to A21U A36C C49A C62U A65U, the yeast fitness is not above 0.5. Regarding A21C C27U C33U, the yeast fitness came out at 0.544.

On to A21C G67C, for which the yeast fitness came to 0.654. In the case of A21C C24A G39A, the yeast fitness is not above 0.5. Under A21G A65G stands 1.01; under A21G A42G A45G, 0.989. In the case of A21G G23A A57C A65C A70C it was not above 0.5; in that of A21G C22G G25A G63A, not above 0.5. Turning to A21G G23A C31U G63C U64A C66G, the yeast fitness is not above 0.5. In the case of A21C G23U it was 0.714. In the case of A21C C29U C31G A43U it was 0.612; in that of A21G U32G, 0.576.

With A21G U32A, the yeast fitness is 0.661. In the case of A20U U32C A43G it was 0.659. Under A21C U26A C31U stands not above 0.5. As for A20U U28C A40U C62G, the yeast fitness worked out at 0.533. As to A21G A40C C55A, the yeast fitness was not above 0.5. With A21U A36G A43U, the yeast fitness amounted to 0.729. Under A21C A57U C62U stands not above 0.5. In the case of A21G C22A G25A C46U U54A it was not above 0.5. In the case of A21G A37C A57C it was not above 0.5; in that of A21G A42G A65C G67A, not above 0.5. In the case of A21G A36G A65C, the yeast fitness is 0.664. In the case of A21G C60U it was 0.713; in that of A21G C60A, 0.577; in that of A21G G39C C46G, 0.627. Under A21C A36C G56A stands 0.562; under A21U A42G, 0.583. Under A21C C22G U32A G56C stands not above 0.5. As to A21C U59C, the yeast fitness was 0.777.

In the case of A21C C30A C62U A70U, the yeast fitness was not above 0.5. Under A21G C49U G63A stands 0.804; under A21C C29U C31G A43U A65U, 0.593. Under A21C C29U A57C stands 0.558; under A21G C33G A40G, 0.562.

With A21G C22U G63A, the yeast fitness stood at 0.572. In the case of A20U U28G C30U U32G C34G it was not above 0.5; in that of A21C C22A C29U C49G, not above 0.5. Under A21G A43U stands 0.963. Under A21C C24U C46U C60U stands not above 0.5. In the case of A21G G23C C31U C34G A43G A45C A57U, the yeast fitness worked out at 0.574. A21C C27U C46G G48A C62G G68C: the yeast fitness is not above 0.5. Under A21G G48C stands 1.01. Under A21G G48A stands 0.92; under A21C G23A C49A C60G G63A, not above 0.5. In the case of A21G U53A it was 0.651; in that of A21C C61G, 0.585. In the case of A21G G63U, the yeast fitness amounted to 0.752. As to A21G G44A A69C, the yeast fitness was not above 0.5. Consider A21C A36G G67C, for which the yeast fitness is not above 0.5. Under A20U U64G stands 0.725; under A21U A36G C49A G63A, not above 0.5; under A21C C29U A43G C66U, not above 0.5. Under A21C C24A A65C stands not above 0.5; under A21G A36U U53A, 0.58; under A21C C34A, 0.605. In the case of A21C G58C C66U it was not above 0.5. In the case of A21U A40U, the yeast fitness came to 0.728. Under A21C C24G A37U C55U stands not above 0.5. For the variant A21U A40C A42U C49U G50C C66U, the yeast fitness was determined as 0.578. In the case of A21G U53A U54C C61G it was 0.718. In the case of A21C C27G U28A C29U C34U C62U G63C, the yeast fitness is not above 0.5. Consider A21C C34G A36G C46A C66A A70G, for which the yeast fitness was not above 0.5. Under A21U A42C C62G stands not above 0.5; under A21C G58C, 0.84; under A21C C62U C66U, 0.533. In the case of A21G U28A A42C A57G C66A it was 0.6; in that of A21G G23A C27G A37U G44A C49U G63C, not above 0.5; in that of A21G C46G, 0.987. Under A21G C27U A69C stands 0.781. With A21G U32C G51C C61A, the yeast fitness amounted to 0.508. In the case of A21G G44C it was 0.963; in that of A21C U28G A43C G52C G67U, not above 0.5. For A21G A36G G38C C49U, the yeast fitness is not above 0.5. Consider A21G C62G, for which the yeast fitness stood at 1.02. A21C C27U A45C C49U: the yeast fitness is not above 0.5. Under A21C C29A G52A C55G A57C A69C stands not above 0.5; under A20U U32A G67C, 0.543. In the case of A21G G25C C61G G68U it was not above 0.5; in that of A21G G39A U54C A70C, not above 0.5; in that of A21G A37U C66U, not above 0.5. In the case of A21C A70C it was 0.798. As for A21G A42C A43U G56C C66U, the yeast fitness amounted to 0.598. In the case of A21C C62G A65C it was not above 0.5.

As to A21C A57G, the yeast fitness stood at 0.708.

With A21C A57C, the yeast fitness turned out to be 0.548. Turning to A21C C24G G68C, the yeast fitness is not above 0.5. In the case of A21C G68U it was 0.789; in that of A21C G68A, 0.799; in that of A21G C27G G63A, not above 0.5. Under A21C U28C A45G stands 0.603. For the variant A21C U26C A57U, the yeast fitness was not above 0.5. Under A21G C27A A37U G63C stands not above 0.5; under A21G G41A, 0.995; under A21G C22G G25A G63A A69U, not above 0.5.

As for A21C C61A G68A, the yeast fitness was 0.515. Under A21U A36C G38C G58C A69C stands not above 0.5. In the case of A21U A36U A65G it was 0.589; in that of A21C A43G C60G A65G, not above 0.5. Under A20U U28C C30U A43G stands not above 0.5; under A21C G58C A65U, 0.521. On to A21G C60G A70C, for which the yeast fitness amounted to 0.579. In the case of A21G A42U G56A C61U it was not above 0.5; in that of A21G C33A A65C A70C, 0.54. In the case of A20U U35A C46G C49U it was not above 0.5; in that of A21G C27A A36U A40G G52C G67A, not above 0.5; in that of A21G C24A A69U A70G, not above 0.5. Regarding A21G A40G A42C U53A U54C, the yeast fitness is not above 0.5. Under A21U A36G C55A G67C stands not above 0.5; under A21G U53A U54A, not above 0.5; under A21G A43C C60A, not above 0.5.

Consider A21G G41A C60U, for which the yeast fitness is 0.574.

With A21C G23A G58C A65U, the yeast fitness was not above 0.5.
